The text below walks through data of ChEMBL document CHEMBL5678801, “A benzothiophene inhibitor of mitogen-activated protein kinase-activated protein kinase 2 inhibits tumor necrosis factor alpha production and has oral anti-inflammatory efficacy in acute and chronic models of inflammation” (J Pharmacol Exp Ther, 2010).

As a reminder, the clearance is the rate of elimination divided by the concentration. Low values mean inefficient removal, high ones efficient removal. The IC50 is the midpoint of a concentration-inhibition curve. What is called ED50 is the dose at which the effect has come halfway, by size or by number of responders. The AUC(0-inf) is total exposure, with the tail of the curve extrapolated. A higher AUC(0-inf) goes with high exposure.

The structures appear in SMILES notation.

Data set [1] can be described thus: Clearance in Sprague-Dawley rat plasma at 1 mg/kg measured upto 24 hrs by LC-MS/MS analysis. In kind it is ADME, organism-based. In a few lines:
(§1)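 Male Sprague-Dawley rats (275-300 g), carotid-catheterized and acclimated overnight. Dosing was i.v. at 1 mpk (n=2) in 70% saline/20% PEG-400/10% ethanol, or oral at 3 mpk (n=3) as a suspension in 0.5% HPMC/Tween. Plasma drug was measured by LC-MS/MS. Cmax and Tmax were read from individual profiles. t½ came from the terminal log-linear slope and AUC by the linear trapezoidal rule. CL = dose/AUC0-∞, Vdss = CL×MRT, F = dose-normalized AUC po/iv.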

In data set [2] the target is T1, Tyrosine-protein kinase receptor UFO (Homo sapiens, UniProt P30530).
T1 sequence (P30530 whole entry): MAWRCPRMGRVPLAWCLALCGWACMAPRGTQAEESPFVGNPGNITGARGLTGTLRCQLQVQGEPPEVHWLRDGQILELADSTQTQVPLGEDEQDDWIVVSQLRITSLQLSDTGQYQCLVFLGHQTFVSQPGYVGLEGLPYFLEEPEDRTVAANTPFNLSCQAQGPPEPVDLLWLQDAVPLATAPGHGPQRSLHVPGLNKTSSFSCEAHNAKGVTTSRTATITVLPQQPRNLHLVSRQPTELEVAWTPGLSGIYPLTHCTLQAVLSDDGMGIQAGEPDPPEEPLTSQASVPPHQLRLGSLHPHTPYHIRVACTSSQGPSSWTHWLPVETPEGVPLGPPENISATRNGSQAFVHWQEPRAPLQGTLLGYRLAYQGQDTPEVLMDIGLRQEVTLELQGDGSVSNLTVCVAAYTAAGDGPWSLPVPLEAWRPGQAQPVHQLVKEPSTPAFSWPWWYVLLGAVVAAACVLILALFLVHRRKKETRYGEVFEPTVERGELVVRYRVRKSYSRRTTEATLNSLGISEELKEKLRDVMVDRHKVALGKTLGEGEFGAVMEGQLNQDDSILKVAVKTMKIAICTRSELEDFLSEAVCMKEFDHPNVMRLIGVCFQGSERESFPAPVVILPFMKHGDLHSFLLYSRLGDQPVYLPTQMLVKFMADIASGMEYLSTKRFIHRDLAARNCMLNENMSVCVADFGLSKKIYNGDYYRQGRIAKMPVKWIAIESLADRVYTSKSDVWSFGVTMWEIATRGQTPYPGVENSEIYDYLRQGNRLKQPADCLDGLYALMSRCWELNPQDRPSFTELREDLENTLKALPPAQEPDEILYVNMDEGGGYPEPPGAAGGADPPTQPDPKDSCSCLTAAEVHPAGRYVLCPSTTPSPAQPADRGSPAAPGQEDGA
Briefly: Inhibition of Axl (unknown origin). The gist of the method: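 Kinase panel: 200 kinases were first screened at 1 μM inhibitor for percent inhibition. Those above 50% inhibition were then titrated for IC50. MgATP was fixed at the Km(app) determined for each enzyme.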

Data set [3] addresses T2, Serine/threonine-protein kinase BRSK1 (Homo sapiens, UniProt Q8TDC3).
T2 sequence (Q8TDC3 whole entry): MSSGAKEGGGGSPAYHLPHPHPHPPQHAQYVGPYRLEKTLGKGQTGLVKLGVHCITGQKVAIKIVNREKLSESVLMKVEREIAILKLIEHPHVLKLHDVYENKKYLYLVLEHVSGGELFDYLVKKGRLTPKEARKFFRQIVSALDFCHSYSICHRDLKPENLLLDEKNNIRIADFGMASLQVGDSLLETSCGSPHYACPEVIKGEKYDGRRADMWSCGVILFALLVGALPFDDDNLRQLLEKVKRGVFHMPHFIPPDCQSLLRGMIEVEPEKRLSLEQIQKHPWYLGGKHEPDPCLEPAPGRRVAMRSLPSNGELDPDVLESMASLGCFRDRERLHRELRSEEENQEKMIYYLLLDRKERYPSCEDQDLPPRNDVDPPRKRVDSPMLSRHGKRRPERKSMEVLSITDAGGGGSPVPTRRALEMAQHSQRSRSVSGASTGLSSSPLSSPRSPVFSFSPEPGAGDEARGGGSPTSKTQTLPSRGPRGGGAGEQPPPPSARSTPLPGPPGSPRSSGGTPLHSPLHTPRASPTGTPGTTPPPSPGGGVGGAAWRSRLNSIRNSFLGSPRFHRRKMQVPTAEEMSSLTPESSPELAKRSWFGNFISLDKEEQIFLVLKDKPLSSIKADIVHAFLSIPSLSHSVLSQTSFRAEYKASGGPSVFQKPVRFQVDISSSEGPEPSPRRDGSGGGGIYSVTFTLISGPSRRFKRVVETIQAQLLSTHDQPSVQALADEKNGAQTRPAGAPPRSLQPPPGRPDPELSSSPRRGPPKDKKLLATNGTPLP
As to the kind of experiment: Inhibition of BrSK1 (unknown origin). In a few lines:
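Selectivity profiling began with a 200-kinase screen at 1 μM compound; kinases above 50% inhibition were then titrated for IC50. MgATP was fixed at each enzyme's Km(app). Buffer was 20 mM HEPES pH 7.5 with 10 mM MgCl2, 1 mM DTT, 0.01% BSA and 0.0005% Tween-20. Endpoint reactions were stopped in the linear phase with 30 mM EDTA.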

Another data set has as its system Rattus norvegicus. Briefly: Antiarthritic activity in chronic SCW-induced arthritis Lewis rat model assessed as inhibition of chronic paw swelling administered twice daily via oral gavage for 10 to 21 days. In kind it is organism-based. Particulars: time 10-21 day. In a few lines:
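Female Lewis rats (125-140 g) received a single i.p. streptococcal cell wall injection. Animals showing the acute phase were pooled, 4-8 per group over three experiments. Dosing was oral gavage b.i.d., days 10-21, in methylcellulose-Tween-20 vehicle. Hind paw volume was read by displacement plethysmometer on day 21, as % inhibition of swelling. Plasma was sampled up to 11 h after the last dose, 3 rats per dose. ED values came from fitted curves.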

Data set [4] is described as follows: Cytotoxicity against human Whole blood cell assessed as reduction in cell viability at upto 20 uM. In kind it is toxicity, cell-based.
Data set [5] in a line: AUC (0 to infinity) in Sprague-Dawley rat at 3 mg/kg, po measured upto 24 hrs by […] analysis. The format is ADME, organism-based. The conditions noted are these: in vivo. The gist of the method: as §1
A short description of data set [6]: Inhibition of TNF alpha production in LPS induced human PBMC cells preincubated with compound for 1 hr followed by LPS induction and measured after 16 hrs by MSD analysis. In kind it is functional, cell-based.
Data set [7] can be described thus: Antiinflammatory activity in human PBMC cells assessed as inhibition of LPS induced IL-6 production preincubated for 1 hr followed by LPS stimulation and measured after 16 hrs by MSD analysis. The format is functional, cell-based. The gist of the method:
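Human PBMCs were pretreated with compound for 1 h (<1% DMSO final), then stimulated with LPS 100 ng/ml at 37°C. Cytokines in culture media were read by MSD 4-plex: TNFα at 4 h; IL-1β, IL-6 and IL-8 at 16 h. Data are means ±S.E.M. of two independent experiments in duplicate, three donors. IC50 by 4-parameter nonlinear regression.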

In data set [1], `Cc1ccc(-c2ccc3c(ccc4sc5c(c43)NC[C@@H](C)NC5=O)n2)cn1` had a clearance of 10.3 mL/min/kg. In addition, the 50% inhibitory concentration (IC50) in data set [2] was found to be 428 nM; in data set [3], 187 nM; in data set [6], 160 nM; in data set [7], 1400 nM. Besides, in the data set on Rattus norvegicus (Rattus norvegicus, Lewis), the ED50 is 20 mg/kg. Besides, in the data set with Rattus norvegicus (rat, in vivo, po), the ED80 was 50 mg/kg. Also, in data set [4], the Activity entry was “Non-Toxic”. Also, the AUC(0-inf) in data set [5] amounted to 1.8 µM·h.
